Measurements: article PMC6980386 (Traffic (Copenhagen, Denmark), 2019)
Entries after “also recorded” stand apart in the source; their conditions may differ.

Tests used:
[1] = biological target: FL huCD4 P6A (Homo sapiens, UniProt P01730, P6A); test: CADA down-modulation of cellular huCD4; assay type: cell-based
Procedure, shortened: (§1)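 HEK293T cells, seeded overnight in DMEM with 10% serum, 1 mM sodium pyruvate and 0.075% NaHCO₃, were lipofected with full-length human CD4 (WT or mutant). Test compound in DMSO was added 6 h post-transfection as 1:5 serial dilutions (50–0.016 μM) for 48 h. Surface CD4 was stained with FITC/APC anti-CD4 (SK3) and read by flow cytometry. IC50 is 50% of the untreated signal, from four-parameter fits of ≥3 replicate experiments. FC is mutant/WT mean IC50.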

[2] = biological target: huCD4_1–32-YFP V5A (Homo sapiens, UniProt P01730, V5A); test: CADA inhibition of huCD4_1–32-YFP secretion; assay type: cell-based
Procedure, shortened: (§2)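 HEK293T cells were grown in DMEM with 10% FBS and 10 mM HEPES, seeded and left to adhere overnight, then transiently transfected with plasmid by Lipofectamine. Test compound was added 6 h after transfection as a 1:5 serial dilution (50 to 0.016 μM) for 48 h. Secreted YFP in the supernatant was captured on GFP-Trap magnetic beads for 1 h, washed with PBS and measured by flow cytometry. IC50 is the concentration that halves the signal relative to the untreated control, taken from a four-parameter fit of at least three replicate experiments. FC is the mutant mean IC50 divided by the WT mean IC50.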

[3] = biological target: huCD4_1–32-YFP A22V (Homo sapiens, UniProt P01730, A22V); test: CADA inhibition of huCD4_1–32-YFP secretion; assay type: cell-based
Procedure, shortened: (§3)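 HEK293T cells were lipofected with human CD4 residues 1–32 fused to the N-terminus of YFP (secreted, no membrane anchor). Test compound was added 6 h post-transfection as 1:5 serial dilutions (50–0.016 μM) for 48 h. Supernatant was captured on GFP-Trap magnetic beads for 1 h, washed in PBS, and YFP was read by flow cytometry. IC50 is 50% of the untreated control, from four-parameter fits of ≥3 replicate experiments. FC is mutant/WT mean IC50.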

[4] = biological target: FL huCD4 L10A;L18A (Homo sapiens, UniProt P01730, L10A/L18A); test: CADA down-modulation of cellular huCD4; assay type: cell-based; conditions: compared with single Leu-to-Ala mutants
Procedure, shortened: as §1

[5] = biological target: FL huCD4 V29A (Homo sapiens, UniProt P01730, V29A); test: CADA down-modulation of cellular huCD4; assay type: cell-based
Procedure, shortened: as §1

[6] = biological target: FL huCD4 K26A (Homo sapiens, UniProt P01730, K26A); test: CADA down-modulation of cellular huCD4; assay type: cell-based
Procedure, shortened: as §1

[7] = biological target: FL huCD4 P20L (Homo sapiens, UniProt P01730, P20L); test: CADA down-modulation of cellular huCD4; assay type: cell-based; conditions: HEK293T, 48h
Procedure, shortened: as §1

[8] = biological target: FL huCD4 Q15N (Homo sapiens, UniProt P01730, Q15N); test: CADA down-modulation of cellular huCD4; assay type: cell-based; conditions: HEK293T, 48h
Procedure, shortened: as §1

[9] = biological target: truncated huCD4 D1D2 K27A (Homo sapiens, UniProt P01730, K27A); test: Cell-free in vitro translation and translocation; assay type: biochemical; conditions: 15 μM CADA
Procedure, shortened: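 Proteinase K protection 30 min on ice, quenched with PMSF. Pellets washed in low-salt buffer (HEPES pH 7.6), then SDS-PAGE and phosphor imaging. Translocation normalised to untreated WT. Two to five independent experiments; Welch's t test.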

[10] = biological target: huCD4_1–32-YFP P20A (Homo sapiens, UniProt P01730, P20A); test: CADA inhibition of huCD4_1–32-YFP secretion; assay type: cell-based
Procedure, shortened: as §2

[11] = biological target: FL huCD4 L16A (Homo sapiens, UniProt P01730, L16A); test: CADA down-modulation of cellular huCD4; assay type: cell-based
Procedure, shortened: as §1

[12] = biological target: huCD4_1–32-YFP L30A (Homo sapiens, UniProt P01730, L30A); test: CADA inhibition of huCD4_1–32-YFP secretion; assay type: cell-based
Procedure, shortened: as §2

[13] = biological target: FL huCD4 R8E (Homo sapiens, UniProt P01730, R8E); test: CADA down-modulation of cellular huCD4; assay type: cell-based; conditions: HEK293T, 48h
Procedure, shortened: as §1

[14] = biological target: huCD4_1–32-YFP F7A (Homo sapiens, UniProt P01730, F7A); test: CADA inhibition of huCD4_1–32-YFP secretion; assay type: cell-based
Procedure, shortened: as §3

[15] = test system: FL huCD4 V28K; test: CADA down-modulation of cellular huCD4; assay type: cell-based, human; conditions: HEK293T, 48h
Procedure, shortened: as §1

[16] = test system: mouse CD4 (mCD4); conditions: cell surface expression of mCD4; cited from earlier work
[17] = biological target: FL huCD4 A17V (Homo sapiens, UniProt P01730, A17V); test: CADA down-modulation of cellular huCD4; assay type: cell-based
Procedure, shortened: as §1

[18] = biological target: huCD4_1–32-YFP K26A (Homo sapiens, UniProt P01730, K26A); test: CADA inhibition of huCD4_1–32-YFP secretion; assay type: cell-based
Procedure, shortened: as §2

[19] = biological target: huCD4_1–32-YFP Q15A;P20A (Homo sapiens, UniProt P01730, P20A/Q15A); test: CADA inhibition of huCD4_1–32-YFP secretion; assay type: cell-based; conditions: HEK293T, 48h
Procedure, shortened: as §2

[20] = biological target: FL huCD4 G31A (Homo sapiens, UniProt P01730, G31A); test: CADA down-modulation of cellular huCD4; assay type: cell-based
Procedure, shortened: as §1

[21] = biological target: FL huCD4 V13A (Homo sapiens, UniProt P01730, V13A); test: CADA down-modulation of cellular huCD4; assay type: cell-based
Procedure, shortened: as §1

[22] = biological target: huCD4_1–32-YFP L10A (Homo sapiens, UniProt P01730, L10A); test: CADA inhibition of huCD4_1–32-YFP secretion; assay type: cell-based
Procedure, shortened: as §2

[23] = biological target: FL huCD4 K26R (Homo sapiens, UniProt P01730, K26R); test: CADA down-modulation of cellular huCD4; assay type: cell-based; conditions: HEK293T, 48h
Procedure, shortened: as §1

[24] = biological target: FL huCD4 A21V (Homo sapiens, UniProt P01730, A21V); test: CADA down-modulation of cellular huCD4; assay type: cell-based
Procedure, shortened: as §1

[25] = + less, − more sensitive to CADA
[26] = read-out: Cellular huCD4 IC50 (μM) Mean, HEK293T, CADA 48h
[27] = read-out: Secreted YFP IC50 (μM) Mean, HEK293T, CADA 48h

In the case of `C=C1CN(S(=O)(=O)c2ccc(C)cc2)CCCN(Cc2ccccc2)CCCN(S(=O)(=O)c2ccc(C)cc2)C1` [CADA, Cyclotriazadisulfonamide], the “Cellular huCD4 FC (fold change of mean IC50 relative to WT)” value [1, 25] is reported as “+1.8”, the IC50 [1, 26] is reported as 0.96 µM and the “Secreted YFP FC (fold change of mean IC50 relative to WT)” value [2, 25] is reported as −3.8. The IC50 [2, 27] was 0.33 µM, the “Secreted YFP FC (fold change of mean IC50 relative to WT)” value [3, 25] was “+1.2” and the IC50 [3, 27] was 1.58 µM. For the same molecule, the “sensitivity to CADA” value [4] was “further enhanced the effect”, the “Cellular huCD4 FC (fold change of mean IC50 relative to WT)” value [5, 25] was “+1.2” and the IC50 [5, 26] was 0.63 µM. For the same molecule, the “Cellular huCD4 FC (fold change of mean IC50 relative to WT)” value [6, 25] was “+2.7”, the IC50 [6, 26] was 1.44 µM and the “sensitivity to CADA” value [7] was “completely resistant to CADA”. The “sensitivity to CADA” value [8] was “partially restored CADA sensitivity”, the “sensitivity of translocation towards CADA compared to WT” value [9] was “significantly reduced sensitivity to CADA” and the “Secreted YFP FC (fold change of mean IC50 relative to WT)” value [10, 25] was “>+39”. The IC50 [10, 27] was over 50 µM, the “Cellular huCD4 FC (fold change of mean IC50 relative to WT)” value [11, 25] was −4.9 and the IC50 [11, 26] was 0.11 µM. The “Secreted YFP FC (fold change of mean IC50 relative to WT)” value [12, 25] was −1.2, the IC50 [12, 27] was 1.08 µM and the “sensitivity to CADA” value [13] was “reduced sensitivity to CADA”. The “Secreted YFP FC (fold change of mean IC50 relative to WT)” value [14, 25] was −2.8, the IC50 [14, 27] was 0.46 µM and the “increase in sensitivity to CADA (smaller IC50) relative to WT” value [15] was “more than 3 fold”. The “sensitivity of mouse CD4 to CADA” value [16] was “not affected by CADA; also recorded: completely resistant to CADA”, the “Cellular huCD4 FC (fold change of mean IC50 relative to WT)” value [17, 25] was “+2.5” and the IC50 [17, 26] was 1.33 µM. The “Secreted YFP FC (fold change of mean IC50 relative to WT)” value [18, 25] was “>+39”, the IC50 [18, 27] was over 50 µM and the “sensitivity to CADA” value [19] was “no longer responded to CADA”. The “Cellular huCD4 FC (fold change of mean IC50 relative to WT)” value [20, 25] was “+1.3”, the IC50 [20, 26] was 0.72 µM and the “Cellular huCD4 FC (fold change of mean IC50 relative to WT)” value [21, 25] was −3.9. For the same molecule, the IC50 [21, 26] was 0.14 µM, the “Secreted YFP FC (fold change of mean IC50 relative to WT)” value [22, 25] was −2.1 and the IC50 [22, 27] was 0.6 µM. The “sensitivity to CADA” value [23] was “kept full sensitivity to CADA”, the “Cellular huCD4 FC (fold change of mean IC50 relative to WT)” value [24, 25] was “+1.6” and the IC50 [24, 26] was 0.87 µM.
